# Rows were chosen to be rich in hits. Some 1.8% of all compounds tested hit in one or more screens of this group.
# RanGTP-Impb inh: disruptors of Ran-importin-beta complex formation – biochemical, FRET, CFP-Ran, YFP-importin-beta, homogeneous, primary screen; actives 1.1% (n = 300,000); inhibition, % (concentration not given with the values); cell-free CFP-Ran/YFP-importin-beta FRET ratio;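 active = more than half of the replicate wells show a fall in the fluorescence ratio signal beyond about 16%, limit read from the data, passing the limit was not always enough; inconclusive = exactly half of the replicate wells pass the set limit; inactive = fewer than half of replicates pass the limit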;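 also: 0% = DMSO wells and 100% = Ran loaded with GDP instead of GTP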
# Hck-Nef inh: blocks Nef-activated human Hck kinase. Recombinant Hck-YEEI plus Nef, Z-Lyte FRET kinase assay. inhibition, % at 20 µM. actives 0.68% (n = 220,000). AID 463187;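 active = Hck-Nef kinase inhibition above about 50%, limit read from the data; inactive = inhibition below that limit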;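 also: 0% = DMSO with Hck plus Nef and 100% = Hck alone without Nef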
# Target sequence (P08631 whole entry, looked up): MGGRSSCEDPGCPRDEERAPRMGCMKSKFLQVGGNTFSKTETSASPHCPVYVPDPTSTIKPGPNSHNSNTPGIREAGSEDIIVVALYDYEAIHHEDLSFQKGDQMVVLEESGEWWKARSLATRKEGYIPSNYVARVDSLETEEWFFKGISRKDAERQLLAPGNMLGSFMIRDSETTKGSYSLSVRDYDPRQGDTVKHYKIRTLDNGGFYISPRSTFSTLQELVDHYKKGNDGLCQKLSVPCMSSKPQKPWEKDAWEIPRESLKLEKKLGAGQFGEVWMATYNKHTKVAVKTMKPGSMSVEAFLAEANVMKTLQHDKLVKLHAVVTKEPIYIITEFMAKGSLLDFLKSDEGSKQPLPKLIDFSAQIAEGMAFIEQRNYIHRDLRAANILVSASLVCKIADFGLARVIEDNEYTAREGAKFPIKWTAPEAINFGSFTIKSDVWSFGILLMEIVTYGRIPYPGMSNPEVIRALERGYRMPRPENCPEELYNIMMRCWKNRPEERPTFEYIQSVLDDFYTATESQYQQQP
# Runt-CBFb FRET: Runt domain-CBFb interaction inhibition; Q01196+Q13951; Cerulean-Runt/Venus-CBFb FRET ratio 530/480, 1 h; inhibition, % at 20 µM; actives 0.46% (n = 220,000);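 active = inhibition over about 50% at 20 µM in the single-dose screen, limit read from the data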;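 also: 0% = DMSO wells and 100% = excess unlabeled CBFb competitor control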
#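 Assay system: Cerulean-tagged RUNX1 Runt domain (FRET donor) fusion protein / Amount: 100 nM each of Venus-CBFb and Cerulean-Runt domain / Medium: Tris buffer pH 7.5 with salts and BSA / Also added: Venus-CBFb 100 nM / Schedule: 1 h complex formation plus 1 h compound treatment, room temperature / Signal: FRET fluorescence / Read-out: loss of energy transfer signal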
# Runt-SMMHC FRET: Runt domain-CBFb-SMMHC interaction inhibition; Q01196+Q13951; Cerulean-Runt/Venus-CBFb-SMMHC FRET ratio 530/480, 1 h; inhibition, % at 20 µM; actives 0.74% (n = 220,000); AID 1434;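 active = mean inhibition across duplicate retests at 20 µM reaching about 50%, limit read from the data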;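 also: 0% = DMSO wells and 100% = wells with excess untagged CBFb-SMMHC; inhibitors lower the FRET ratio by blocking Runt binding to CBFb-SMMHC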
# Hck Nef conf: confirmation of Hck-Nef kinase inhibitors. shares compounds with Hck-Nef inh. Recombinant Hck-YEEI:Nef, Z-Lyte FRET kinase assay. calls only at 10 µM. actives 28% (n = 1,300). AID 463188;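 active = average inhibition of at least 50%, with Z-scores no higher than 3 in both the phospho-tyrosine peptide and fluorescence counterscreens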
# The depositor's hits bear a star; i = inactive; ? = inconclusive; nt = no result given; + = active, no number.
SMILES,RanGTP-Impb inh,Hck-Nef inh,Runt-CBFb FRET,Runt-SMMHC FRET,Hck Nef conf
N#CCCOC1(C#CCN2CCCC2)CCCCC1,2,nt,nt,nt,nt
N#CC1=C(N)Oc2cc(O)ccc2C1c1cccnc1 (stereo unspecified),38*,15,-8,-18,nt
CC(=O)NC(CC(C)C)C(=O)NC(CO)C(=O)NC(CCC(=O)O)C(=O)NC(C)C(=O)NC(CC(C)C)C(N)=O (stereo unspecified),2,nt,nt,nt,nt
O=C1OC(/C=C/c2ccccc2)=NC/1=C\c1cccnc1,-2,82*,-1,-2,+
O=c1oc2ccccc2n1CCn1c2ccccc2c2nc3ccccc3nc21,28*,12,-285,-20,nt
COc1ccc(/C=N/n2c(C)nc3c([nH]c4ccccc43)c2=O)cc1CN1CCCC(C)(C)C1,-3,56*,-7,0,i
Nc1nn2cc(-c3ccccc3)nc2c2ccccc12,4,50*,0,2,+
O=C(NC(=O)c1ccccc1Cl)Nc1ccc(-c2cnco2)cc1,7,70*,-2,-2,i
O=C(CN1CCN(C(=O)c2ccco2)CC1)Nc1cccc([N+](=O)[O-])c1,2,21,2,4,nt
CC(C)c1ccccc1NC(=O)CN1C(=O)c2ccccc2C1=O,-4,nt,nt,nt,nt
O=C1NC(=Nc2ccc(O)cc2)S/C1=C/c1ccco1,-6,81*,5,2,i
CCOc1ccc(/C=C2\CCCc3c2nc2ccccc2c3C(=O)O)cc1OC,29*,nt,nt,nt,nt
Nc1cc([N+](=O)[O-])ccc1Nc1ccccc1,-5,82*,-6,-2,i
COc1cc2c(cc1OC)CN(c1nc(-c3cccnc3)nc3ccccc13)CC2,-3,68*,-9,-9,+
CCc1ccc(-c2cnc3nc[nH]c(=O)c3n2)cc1,15*,nt,nt,nt,nt
O=C(Oc1ccc(-c2cnc3ccccc3n2)cc1)c1cc([N+](=O)[O-])ccc1Cl,3,53*,1,-6,+
CC(C)(C)c1cc(-c2csc(Nc3ccccc3)[n+]2Cc2ccc(C(=O)O)cc2)cc(C(C)(C)C)c1O,-2,76*,-4,-12,i
CCCCCCCCCCCCCCCCn1cc[n+](CC(C)=O)c1,nt,63*,-4,2,i
CCc1cc(-c2[nH]ncc2-c2ccc3c(c2)OCO3)c(O)cc1O,9,65*,1,-6,+
Cc1ccc(CN2CC(C(=O)Nc3cccc(S(=O)(=O)N4CCCCC4)c3)CC2=O)cc1 (stereo unspecified),3,3,-2,-4,nt
COc1ccc(C(C(=O)NC(C)(C)C)N(C(=O)CCC(=O)Nc2ccccn2)C2CCCCC2)cc1 (stereo unspecified),-1,nt,nt,nt,nt
Cc1ccc(/C=N/Nc2ccnc3cc(Cl)ccc23)c(C)c1,-5,8,-19,-21,nt
O=C(Cn1nc(-c2ccccc2)ccc1=O)Nc1ccc(-n2cnnn2)cc1,1,11,3,-5,nt
O=C(NCc1cccc(C(F)(F)F)c1)C1CC(c2ccc(C(F)(F)F)cc2)=NO1 (stereo unspecified),?,22,-1,-3,nt
CC(=O)OCC1=C(C(=O)O)N2C(=O)C(NC(=O)C(C)Cn3nc(C)c(Cl)c3C)C2SC1 (stereo unspecified),0,70*,2,0,i
SMILES,RanGTP-Impb inh,Hck-Nef inh,Runt-CBFb FRET,Runt-SMMHC FRET,Hck Nef conf
Cc1ccc(O)c(NC(=S)NC(=O)/C=C/c2ccco2)c1,?,75*,-2,-18,+
CCN1CCN(c2ccc(NC(=O)c3ccc4c(c3)[nH]c(=O)n4Cc3ccc(F)cc3)cc2)CC1,-1,2,3,-49,nt
CC(C)c1c(C(=O)N/N=C/c2ccccc2OCc2c(F)cccc2Cl)nnn1-c1nonc1N,-1,nt,nt,nt,nt
CCCn1c(=N)c(S(=O)(=O)c2ccc(F)cc2)cc2c(=O)n3cccc(C)c3nc21,144*,nt,nt,nt,nt
CCOC(=O)c1c(C)oc2c1c(C(c1ccncc1)N1CCOCC1)c(O)c1ccccc12 (stereo unspecified),nt,117*,12,-2,+
O=C(N/N=C/c1cccc([N+](=O)[O-])c1)C1CC1c1ccccc1 (stereo unspecified),-1,1,0,0,nt
O=C1CN(c2nc(-c3ccccc3)c3cc(Cl)ccc3n2)c2ccccc2N1,1,3,-24,-68,nt
CCOc1ccccc1N(CC(=O)NC1CCCCC1)S(=O)(=O)c1ccc(C)cc1,-2,nt,nt,nt,nt
O=C1/C(=C/c2ccco2)SC(=S)N1c1cccnc1,0,90*,29,2,i
O=C(O)/C=C/c1ccc(O)c(O)c1,2,-6,45,58,nt
CC1=NNC(=O)/C1=C\c1cn(-c2ccccc2)nc1-c1ccc(Cl)cc1,0,60*,-4,-12,+
CC1(C)Cc2ccccc2C(/C(C#N)=N/O)=N1,0,6,0,-3,nt
CC(NC(=O)c1ccccc1F)c1nnc(SCC(=O)NC2=NCCS2)n1C (stereo unspecified),1,nt,nt,nt,nt
COc1cc(-c2ccc(Nc3ccccc3C(=O)O)c(OC)c2)ccc1Nc1ccccc1C(=O)O,nt,94*,17,-8,+
NC(=O)c1cc2ccc(O)cc2oc1=NCc1ccccc1,181*,104*,5,83*,nt
CCN(CC)S(=O)(=O)c1ccc(N2CCOCC2)c(NC(=O)c2cc([N+](=O)[O-])ccc2Cl)c1,3,-1,-5,2,nt
OCC(Cc1ccccc1)NCc1ccccc1C(F)(F)F (stereo unspecified),?,-2,-1,4,nt
O=C(CCCN1C(=O)/C(=C/c2ccco2)SC1=S)Nc1cccc(C(=O)O)c1,2,82*,34,-3,i
COc1ccccc1N(CC1CO1)S(=O)(=O)c1ccc(C)cc1 (stereo unspecified),1,nt,nt,nt,nt
COc1ccc(/C=C(\C#N)C(=O)Nc2ccc3[nH]c(=O)[nH]c3c2)cc1,2,71*,-3,-5,i
COC(=O)C1=CN(Cc2ccc(C)cc2)C=C(C(=O)OC)C1c1cc(OC)c(OC)c(OC)c1,8,nt,nt,nt,nt
COc1ccc(-c2nnc(SCC(=O)c3ccc(C)o3)o2)cc1,-2,-1,-1,2,nt
COC(=O)CSCc1nc2ccccc2[nH]c1=O,4,-5,-5,-10,nt
Cc1ccc(NC(=O)CSc2nc3ccccc3c3nc(CCn4cncc4C)nn23)c(C)c1,?,72*,-2,-3,i
Cc1nc(/C(=N/O)C(N)=O)cs1,0,7,0,2,nt
Oc1cccc(Nc2nc(O)c(/C=C3\C=Nc4ccccc43)s2)c1,nt,88*,-40,-114,+
CC(/C=N/n1c(COc2ccccc2)n[nH]c1=S)=C\c1ccco1,4,50*,15,8,i
O=C(O)c1ccc(N=c2oc3cc(O)ccc3cc2C(=O)NCc2ccccc2)cc1,169*,40,4,88*,nt
